Assay results published in ChEMBL document CHEMBL4513216, “Probing the Open Global Health Chemical Diversity Library for Multistage-Active Starting Points for Next-Generation Antimalarials” (ACS Infect Dis, 2020).

test: Toxicity liver stage against HepG2, at 10uM; assay type: cell-based; set-up: test concentration 10 uM, cell line HepG2-A16-CD81EGFP; settings: human, HepG2-A16-CD81EGFP cells; read-out: INHIBITION
In short: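 Uninfected HepG2-A16-CD81EGFP cells, 3 × 10^3 per well, 1536-well, plated on prespotted compound at 10 μM final, parasite-free screening media added to match infected plates; puromycin 10 μM positive, DMSO 0.5% negative; run in parallel with 48 h PbLuc assay at 37 °C, 5% CO2; viability by CellTiter-Glo luminescence, normalized to controls.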

SMILES	cytotoxicity at 10 µM [%]
Cc1nc(C)n(CC2CCCN(CCc3ccncc3)C2)n1 (stereo unspecified)	-23
COCCN1C[C@@H](C)[C@@]2(COCCN(C(=O)c3ccoc3)C2)C1	7.4
O=S(=O)(c1c(N2CCCCC2)ccc2nonc12)N1CCCCC1	-3.39
COCc1cccc(NC(C(N)=O)c2ccc(Br)cc2)c1 (stereo unspecified)	2.94
CN(C)C(=O)Cc1nc(CN2CCCCC2Cn2cncn2)cs1 (stereo unspecified)	-0.868
Cc1ccc(CN(Cc2nc3c(cnn3C)c(=O)[nH]2)C2CC2)o1	-1.92
Cc1ccc(-c2noc(C3CCN3C(=O)c3ccc(=O)[nH]n3)n2)s1 (stereo unspecified)	7.53
COCCC(=O)N1CCC2(CN(Cc3ccc(OC)c(F)c3)C2)C1	-10.4
C=Cc1ccc(CN2C(=O)C3(CCNCC3)Nc3ccccc32)cc1	3.39
Cc1nc(C)n(CC(=O)N2CCCC(c3nc(C)n4c(C)csc34)C2)n1 (stereo unspecified)	2.08
Cc1ncncc1C(=O)N1CCCC(n2ccnc2C)C1 (stereo unspecified)	-2.17
Cc1cc(NC(=O)NCC(CC(C)C)N2CCOCC2)n(C)n1 (stereo unspecified)	-15
CCN1C[C@H]2[C@@H](C1)N(S(=O)(=O)c1ccccc1F)CC[C@H]2OC	-74.1
COc1c(CNCc2ccccc2Cn2cncn2)c(C)nn1C	1.56
O=C(c1cc(=O)c(OCc2ccccc2F)co1)N1CCCC1	-0.321
CC(=O)N(C)C1CCN(C(=O)NCCc2cc(F)ccc2F)CC1	-7.76
COc1ccc(-c2n[nH]cc2CN(C)CCc2scnc2C)c(F)c1	3.06
CC1c2cc(F)ccc2CCN1CCS(=O)(=O)C(C)C (stereo unspecified)	2.72
CC(C)CS(=O)(=O)N1CCC2(CC1)CCn1c(-c3cnn(C)c3)cnc12	-131

SMILES	cytotoxicity at 10 µM [%]
Cc1ccc(CNC(=O)c2cc(NC(=O)C3CC3)n(C)n2)o1	4.82
CC(C(=O)NCCOc1ccccc1)n1cncn1 (stereo unspecified)	-6.85
CN(CC(O)C1CC1)C(=O)c1ccc(-c2nc(C3CC3)n[nH]2)cc1 (stereo unspecified)	-5.09
c1cncc(N2CCOC3(CCCN(c4nncs4)C3)C2)c1 (stereo unspecified)	6.56
Cn1nccc1C(=O)N1CCCC1c1ccc(C(=O)N2CCOCC2)s1 (stereo unspecified)	-145
O=C1CCC[C@]2(CN(S(=O)(=O)N3CCOCC3)C[C@H]2c2cccnc2)N1	-0.701
Cc1nn(C)c(C)c1CN(C)C(C(=O)O)c1ccc(F)cc1F (stereo unspecified)	8.42
O=C1NC2(CCN(CC(=O)N3CCOCC3)CC2)Nc2ccccc21	-1.71
O=C(CCNc1ncccn1)N1CCN(c2nccs2)CC1	-11.6
Oc1cc(C2CCNCC2)nc(-c2ccsc2)n1	4.06
O=C(N1CCOCC1)[C@@]12CCO[C@@H]1CCN(CC1CCCCC1)C2	3.59
Cc1ncc2c(n1)CN(CC(=O)Nc1nnc(C)s1)CC2	0.153
O=C1CCN(C(=O)c2ncoc2-c2ccco2)c2ncccc2N1	-3.58
CC(=O)N1CCOCC2(CN(Cc3ccccn3)CCO2)C1 (stereo unspecified)	-3.28
Cc1occc1C(=O)N1C[C@@H]2CN(S(C)(=O)=O)CCO[C@@H]2C1	-2.63
CN(C)C(=O)COC[C@]12COC[C@H]1CN(Cc1ccoc1)C2	-1.56
O=C1CCC(=O)N1CCn1nnc(-c2ccc(Br)cc2)n1	4.26
CCOc1ccc(CNCc2ccc(C(=O)NC)cc2)cc1OCC	-7.06
Cn1cc(NC(=O)N2CCC2c2ccccc2)ccc1=O (stereo unspecified)	-9.57

SMILES	cytotoxicity at 10 µM [%]
CSCCCNc1ncnc2cccc(F)c12	0.721
Cc1ncc(S(C)(=O)=O)c(C2CCCNC2)n1 (stereo unspecified)	1.17
CCCN(C(=O)c1cnns1)C1CCCN(Cc2ccccc2)C1 (stereo unspecified)	-4.35
CCN1CC(O)CN(C(=O)c2cccc(C(F)(F)F)c2)CC1=O (stereo unspecified)	4.04
CC1=N[C@@]2(CC[C@@H]3CN(C(=O)NC(C)C)C[C@@H]32)C(=O)N1CC1CC1	7.1
CC(C)(C)C(=O)NCCC(=O)NS(=O)(=O)c1ccc2c(c1)OCCO2	-3.81
Cn1cc(C(O)CNC(=O)Nc2cc(F)ccc2-n2cccn2)cn1 (stereo unspecified)	1.01
Cc1ccccc1C(=O)NC1CCN(c2cnn(C)c2)C1=O (stereo unspecified)	4.19
CCC(=O)NC(CC(C)C)c1cccs1 (stereo unspecified)	6.18
Nc1nc2c(c(N3CCCC(CN4CCCC4=O)C3)n1)CCNCC2 (stereo unspecified)	14.6
CCC(C#N)NC(=O)COC1CCCCC1 (stereo unspecified)	5.48
CCc1c(C)n(CCC#N)c2nc3ccccc3n2c1=O	2.73
COCC(NC(=O)c1cnn(C)c1)c1cccc(C(F)(F)F)c1 (stereo unspecified)	1.73
Cc1ccc(CN2CCn3cc(CN4CCN(C)CC4)nc3C2)cc1	-125
COc1cccc(CN2CCCC2Cn2nc(C)nc2C)c1 (stereo unspecified)	0.665
Cc1ccc(-c2nc(CN3CC(n4nc(C)cc4C)C3)no2)cc1	-1.64
COCCN1CC=C(c2cccc(OC)c2)CC1	6.45
Cc1nnc(C(C)N2CCN(Cc3ccc4c(c3)OCO4)CC2)o1 (stereo unspecified)	-11.6
